Screening results as filed in PubChem.
Ecoli rRNA inh – reduced GFP signal of wild-type E. coli, primary screen, bacterial rRNA inhibitor project, GFP/RFP fluorescence, OD600, single point. AID 720706, 2013. GFP signal change (wild-type ribosome), % (concentration not given with the values). actives 1.6% (n = 350,000). E. coli WT GFP vs humanized-ribosome RFP mutants, 24 h; active compounds read low; DMSO median 0, no signal -100;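 active = significant combined selectivity score with lowered wild-type GFP, culture density cut under 30%, mutant RFP and density less affected; inactive = any of these conditions unmet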
ERp5 inh – inhibitors of ERp5-driven insulin aggregation, primary screen, biochemical, turbidity, absorbance 650 nm, single point; Protein disulfide-isomerase A6 (Homo sapiens), Q15084; 90 min; inhibition, % at 9.99 µM; actives 0.05% (n = 350,000);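 active = mean replicate inhibition above about 25%, with every replicate also reaching it, limit read from the data, passing the limit was not always enough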
PvdQ inh – P. aeruginosa PvdQ acylase inhibitors, primary screen, biochemical, fluorescence, plate reader and imaging, single point; PvdQ acylase [Pseudomonas aeruginosa LESB58]; purified PvdQ acylase; inhibition, % at 10 µM; actives 0.063% (n = 340,000); AID 488965, 2010; in the data active = inhibition above about 30%, passing the limit was not always enough
FN deposition inh – inhibitors of fibronectin matrix deposition, primary screen, AH1F cells, Alexa488-fibronectin fluorescence, plate reader | inhibition, % at 12.6 µM | AH1F fibroblasts, overnight | actives 0.086% (n = 350,000) | AID 743247, 2014;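 active = mean inhibition across replicates of 30% or more, regardless of how many single replicates reach that level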
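Material: AH1F fibroblast monolayer depositing Alexa488-labelled fibronectin into matrix | Input: 10000 AH1F cells/well | Medium: DMEM plus 2% serum, read in PBS | Reagent: Alexa488-fibronectin, 24 nM final in well | Compound dosing: One dose per compound, pinned | Schedule: 1 h adhesion, overnight exposure | Measured by: Fluorescence at 485 nm excitation, 525 nm emission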
PDI turbidity – inhibitors of human PDI, primary screen, biochemical, turbidity, single point, plate reader. PDI insulin aggregation turbidity, A650, 90 min. inhibition, % at 10 µM. actives 0.052% (n = 350,000). Protein disulfide-isomerase (Homo sapiens), P07237;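 active = mean inhibition across replicates of 30% or more, whatever share of single replicates reach that level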
Target sequence (P07237 whole entry, looked up): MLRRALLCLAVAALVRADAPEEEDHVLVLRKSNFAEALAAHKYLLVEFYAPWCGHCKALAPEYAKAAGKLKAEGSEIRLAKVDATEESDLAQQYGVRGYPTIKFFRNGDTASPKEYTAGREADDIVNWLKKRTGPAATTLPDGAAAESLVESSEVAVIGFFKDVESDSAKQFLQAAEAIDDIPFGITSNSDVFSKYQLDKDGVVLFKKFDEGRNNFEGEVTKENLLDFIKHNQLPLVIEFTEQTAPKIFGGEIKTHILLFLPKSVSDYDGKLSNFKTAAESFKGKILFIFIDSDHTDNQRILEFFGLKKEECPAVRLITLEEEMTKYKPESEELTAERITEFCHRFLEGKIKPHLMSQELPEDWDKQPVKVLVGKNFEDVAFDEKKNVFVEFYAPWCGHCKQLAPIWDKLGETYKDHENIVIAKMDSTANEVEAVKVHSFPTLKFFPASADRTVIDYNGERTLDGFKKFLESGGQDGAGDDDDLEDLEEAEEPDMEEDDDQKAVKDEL
HIV Env fusion – inhibitors of HIV-1 Env-driven cell-cell fusion, primary screen, HeLa-JRFL effector, CEM21 target cells, luciferase. inhibition, % at 12.3 µM. actives 1.1% (n = 360,000). AID 651610, 2012;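 active = mean replicate inhibition score of at least 50 and every replicate individually at or above 50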
A number is an active result; – = inactive; · = no result given; ! = not confirmed by another sample; [ ] = remark or other dose. Hits are enriched below; roughly 2.2% of the tested compounds scored in any of these assays.

SMILES	Ecoli rRNA inh	ERp5 inh	PvdQ inh	FN deposition inh	PDI turbidity	HIV Env fusion
CNC[C@@H]1OCCCC[C@H](C)Oc2ccc(NC(=O)Nc3ccc(F)cc3)cc2C(=O)N([C@H](C)CO)C[C@H]1C	–	·	·	·	·	–
O=C(N/N=C/c1ccncc1)c1ccc(COc2cccc3cccnc23)cc1	-28.0	–	–	·	–	–
COc1cc(OC)c(OC)cc1/C=C/c1cc(C(=O)O)c2ccccc2n1	-29.8	–	–	–	–	–
O=C(Nc1cccc2[nH]ncc12)c1ccc(F)cc1	·	·	–	–	–	74
CC(=O)N1Cc2cc(C(=O)NCC(F)(F)F)nc(-c3cccc(-c4cncnc4)c3)c2[C@H]1CCO	–	–	·	–	·	·
COc1ccc2c3c([nH]c2c1)[C@@H](CO)N(C(=O)Nc1ccc(F)cc1)CC31CN(CC2CC2)C1	–	·	·	·	·	·
CS(=O)(=O)N1C2CN(CC(F)(F)F)CC1C2c1ccc(Br)cc1 (configuration not stated)	–	·	·	–	·	·
O=C(c1cc(COc2cccc(C(F)(F)F)c2)on1)N1CCC(c2ccccc2)CC1	–	–	–	–	–	–
NC(=O)C1=C[C@H](c2coc3ccccc3c2=O)C[C@H](OCCCCO)O1	–	–	–	33.2	–	–
C/C(N)=C(/C#N)C(=O)CSc1nc(C2CCCCC2)n(-c2ccccc2)n1	–	–	–	–	–	67.5!
CCOC(=O)[C@@H]1[C@H]2COc3ccc(Br)cc3[C@@H]2N2C(=O)N(c3ccc(F)cc3)C(=O)[C@@]12C	–	–	–	–	–	99.9
N=C1/C(=C\c2ccc(-c3cc(Cl)cc(Cl)c3)o2)C(=O)N=C2SC=C(c3ccccc3)N12	·	·	–	–	–	–
O=c1c2ccccc2c(C=NCCCN2CCOCC2)c(O)n1Cc1ccccc1	·	·	–	·	–	·
CCCCOC(=O)/C=C/c1c(C)[nH]c(=O)[nH]c1=O	-34.1	–	–	–	–	–
COc1ccc(OCCCC(=O)Nc2cccc([N+](=O)[O-])c2)cc1	·	·	–	·	–	–
CC(C)(C)c1ccc(C(=O)Nc2ccc(Cl)cc2)cc1	–	–	–	–	–	·
C/C=C/c1ccc([C@@H]2[C@@H](CO)N(C(=O)CN(C)C)C23CN(C(=O)C2CCCCC2)C3)cc1	–	–	·	·	·	–
N#Cc1cnn(-c2ccc([N+](=O)[O-])cc2[N+](=O)[O-])c1N	-7.5	–	·	–	–	–
COc1ccc(NC(=O)N(C)C[C@@H]2OCCCC[C@@H](C)Oc3ccc(NS(=O)(=O)c4cccs4)cc3C(=O)N([C@@H](C)CO)C[C@H]2C)cc1	–	–	·	·	·	–
CCC(=O)N1CC[C@@H]2[C@@H](CO)Nc3ccc(C#Cc4cccc(OC)c4)cc3[C@@H]21	–	·	·	–	·	·
CC(C)(C)c1ccc(Cn2nnc3c(=O)[nH]c(C4CCCN(C(=O)Cc5cccs5)C4)nc32)cc1 (configuration not stated)	·	·	–	–	–	63.4
NS(=O)(=O)c1ccc(Sc2nc3ccccc3s2)c([N+](=O)[O-])c1	-25.1	–	–	–	–	73.4
CN(C(=O)c1ccc(S(=O)(=O)c2cccc(Cl)c2)c([N+](=O)[O-])c1)C1CCCCC1	·	·	–	–	–	59
C[C@H]1CN(C)C(=O)Cc2cc(N(C)C)ccc2O[C@H]1CN(C)C	–	·	·	–	·	·
C[C@H](CO)N1C[C@H](C)[C@H](CN(C)C(=O)Nc2cccc3ccccc23)Oc2ccc(NC(=O)Cn3cnnn3)cc2CC1=O	–	·	·	–	·	–
COc1cccc(CN2CCCCN3[C@@H](CO)[C@H](c4ccc(C#Cc5cccnc5)cc4)[C@@H]3C2)c1	-18	–	·	·	·	·
COc1ccc(NC(=O)COC(=O)CCCOc2ccc(Cl)cc2Cl)cc1	–	–	–	–	–	–
Cc1cccc(C2(c3cccc(C)c3)CC2C(=O)Nc2ccc([N+](=O)[O-])cc2O)c1 (configuration not stated)	·	·	–	–	–	75.1
